Screens from PubChem BioAssay.
The sample as a whole holds a higher share of hits than the screen did.
NALP3 yeast inh: NALP3 inflammasome inhibitors in reconstituted yeast, primary screen, luminescence, uHTS | inhibition, % at 10 µM | 0.39% of 330,000 active | Yeast reconstituted NLRP3/ASC/caspase-1, beta-gal luminescence, 24 h;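 active = inhibition of 50% or more; inactive = inhibition below 50%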
Lmaj promast: Leishmania major promastigote growth inhibition, primary screen; 9% of 200,000 active; AID 1063, 2008; Leishmania major promastigotes, resazurin fluorescence viability; inhibition, % at 10 µM; in the data active = inhibition above about 50%;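 note: promastigotes grown with compound for 44 hours at 28 °C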
NALP1 yeast inh: NALP1 inflammasome inhibitors in reconstituted yeast, colorimetric, S. cerevisiae, triplicate retest. S. cerevisiae NALP1/ASC/caspase-1 growth, X-gal OD620, 72 h. 0.61% of 280,000 active. inhibition, % at 10 µM; in the data active = inhibition mostly above about 24%, no sharp cut-off; inactive = mostly below about 32%
T cruzi repl: inhibitors of intracellular T. cruzi growth, primary screen, luminescence, NIH3T3 host cells. inhibition, % (no concentration beside the values). AID 1885, 2009. 1.4% of 300,000 active. T. cruzi beta-gal in NIH3T3, 90 h;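 active = mean inhibition across valid replicates above about 55%, limit read from the data; inconclusive = mean below that limit but half or more replicates reach it; inactive = mean below it, under half of replicates reach it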;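 note: signal also drops with host cell toxicity which is not excluded here; higher percent means less beta-gal luminescence so fewer parasites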
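Assay system: NIH/3T3 fibroblasts plus reporter T. cruzi. Amount: NIH/3T3 cells, 5,000 per well. Buffer or medium: DMEM, 2% fetal bovine serum. Doses: compound pinned at 50 nL/well, DMSO. Schedule: ≥90 h infection period, 3 h prior cell attachment. Signal: luminescent β-galactosidase signal after 60 min lysis. Read-out: parasite load inhibition, %.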
Calb FLC: C. albicans growth inhibition with fluconazole, primary screen, CaCi-2 strain, Alamar Blue fluorescence | C. albicans CaCi-2 + fluconazole, 48 h | growth inhibition, % (concentration not given with the values) | 0.57% of 300,000 active | AID 1979, 2009;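 active = growth inhibition above about 58% in most replicates, limit read from the data, passing the limit was not always enough; inconclusive = exactly half the replicates above a set limit; inactive = most replicates below a set limit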;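 note: all wells also contain fluconazole at 8 µg/ml as a sub-toxic cotreatment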
PolyA inh: polyadenylation inhibitors in yeast reporter cells, primary screen, luminescence, S. cerevisiae. S. cerevisiae SKY197-pL101 polyadenylation reporter, beta-gal luminescence; efflux-impaired pdr1/pdr3 knockout yeast; score 100 = 6 SD above DMSO. activity score, % at 12 µM. 0.02% of 300,000 active. AID 1875, 2009;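 active = lowest replicate activity score at least 50, where 100 means six control SD above control mean; inconclusive = lowest score under 50 but half or more replicates reach 50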;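 note: yeast exposed to compound for 9 h at 30 °C; higher score means more reporter readthrough which indicates perturbed polyadenylation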
Of the large screens only hits and unclear results are named; the others gave an inactive call.

CC1(C)Oc2ccc3ccc(=O)oc3c2/C(=C/NNC(N)=S)C1=O	none (no result: Lmaj promast, Calb FLC)
Fc1cccc(CN2CCN(Cc3nc(CCc4ccccc4)no3)CC2)c1	Lmaj promast 79
O=C(CCCn1c(=S)[nH]c2cc3c(cc2c1=O)OCO3)N1CCN(c2ccc(Cl)cc2)CC1	Lmaj promast 56
O=C(Nc1ccncc1)Nc1cccc(Cl)c1Cl	T cruzi repl 66, Calb FLC inconclusive (no result: Lmaj promast)
Cc1ccc(S(=O)(=O)NCC2CCC(C(=O)O)CC2)cc1 (configuration not stated)	none
CCC(=O)N1CCN(c2ccc(NC(=S)NC(=O)c3cccc([N+](=O)[O-])c3)cc2)CC1	none
O=C(CN1CCC(N2CCCCC2)CC1)N1CCCc2ccccc21	Lmaj promast 64
COc1ccccc1CNC(=O)[C@@H]1CCCN1S(=O)(=O)c1ccc(C)cc1	none
Oc1ccc(CNCC2COc3ccccc3O2)cc1 (configuration not stated)	Lmaj promast 88.1
Cc1ccc(CNC(=O)c2csc3c2CCCCC3)cc1	NALP1 yeast inh 43.0
CC(=NC1CCCCC1)C1=C(O)c2ccccc2C1=O	none
CCN(CC(=O)Nc1ccc2c(c1)OCCO2)Cc1cc(=O)oc2c(C)c(C)ccc12	Lmaj promast 80.9
Cc1cc(NC(=O)COc2ccccc2)ccc1Cl	none (no result: Lmaj promast)
Cc1cc2c(cc(C(=O)OCC(=O)NCc3ccco3)n2C)s1	Calb FLC 102
Cc1onc(-c2ccccc2)c1C(=O)Nc1sc2c(c1C(N)=O)CCC2	none
O=C1Nc2ccc([N+](=O)[O-])cc2C1(O)N1CCCCCC1 (configuration not stated)	none
COCc1c(C(=O)N2CCc3ccccc32)oc2ccccc12	none (no result: Lmaj promast)
Cc1cnc(C(=O)OCC(=O)c2ccc(Br)s2)cn1	none (no result: Lmaj promast, NALP1 yeast inh)
c1ccc(Cc2noc(CN3CCN(Cc4ccc5c(c4)OCO5)CC3)n2)cc1	Lmaj promast 90
N#C/C(=C\c1cn(Cc2ccccc2)c2ccccc12)C(=O)NCc1ccco1	Lmaj promast 51.1
CC(C)(C)C(=O)Cn1c(=N)n(Cc2ccccc2Cl)c2ccccc21	Lmaj promast 100.4, T cruzi repl 57.4
Cn1c(CNc2ccccc2O)nc2ccccc21	Lmaj promast 88.6
COc1cc2nc(Nc3ccc(C)c(C)c3)nc(N)c2cc1OC	T cruzi repl 56.1 (no result: Lmaj promast)
COc1cc(NC(=O)C2CC(=O)N(Cc3ccco3)C2)cc(OC)c1 (configuration not stated)	none (no result: Lmaj promast, NALP1 yeast inh)
FC(F)(F)c1ccccc1C1C2=C(Nc3ncnn31)c1ccccc1CCC2 (configuration not stated)	Lmaj promast 96 (no result: NALP3 yeast inh, T cruzi repl, Calb FLC, PolyA inh)
Cc1ccc(-n2c3nc(=O)[nH]c(=O)c-3cc3cc([N+](=O)[O-])ccc32)cc1C	Lmaj promast 94
COc1cc(CN2CCC(C(=O)N3CCCC(C)C3)CC2)cc(OC)c1O (configuration not stated)	none
C=COCCn1c(=N)n(CCC)c2ccccc21	none
O=S(=O)(NCc1ccccc1)c1cccc2cccnc12	Lmaj promast 64
CCOc1cc(CNc2ccc(Br)cc2)cc(Br)c1OCC(=O)NC(C)(C)C	T cruzi repl 66
COc1ccccc1-c1nc2n(n1)C(c1cccs1)C(C(=O)Nc1cccnc1)=C(C)N2 (configuration not stated)	Lmaj promast 99
CCCCSc1ccc2nc(-c3ccc(C#N)cc3)cn2c1	none
COc1cccc(C(=O)Nc2cccc(C(=O)NCC(C)C)c2)c1	Lmaj promast 64
Cc1nc(N2CCC(C)CC2)c2c(C)c(C(=O)Nc3ccccc3C(F)(F)F)sc2n1	Lmaj promast 50.9
O=S(=O)(NCC(c1cccnc1)N1CCN(c2ccc(F)cc2)CC1)c1ccccc1 (configuration not stated)	Lmaj promast 92, T cruzi repl 59 (no result: NALP1 yeast inh)
Cc1cc(C(=O)NCc2cccnc2)cs1	none
CC(/C=C/c1ccccc1)=N\Nc1nc(-c2ccccc2)cs1	Lmaj promast 69 (no result: T cruzi repl)
COc1ccc(CNC(=O)N[C@H](C(=O)O)C(C)C)cc1OC	none (no result: Lmaj promast, NALP1 yeast inh)
Cn1nc([N+](=O)[O-])nc1Sc1cccc2cccnc12	T cruzi repl 65
O=C(NCCc1cnc[nH]1)c1ccc(-c2ccccc2)cc1	T cruzi repl 60 (no result: Lmaj promast)
Nc1ccc(O)c2ccccc12	none (no result: Lmaj promast, NALP1 yeast inh)
CCOc1ccc(C2NC(=O)c3ccccc3O2)cc1OC (configuration not stated)	none (no result: Lmaj promast)
O=C(c1nc(SCc2ccc([N+](=O)[O-])cc2)n2ccccc12)C(F)(F)F	none (no result: Lmaj promast)
Cc1cccc(-n2c(SCC(=O)N(C)C3CCS(=O)(=O)C3)nc3ccccc3c2=O)c1C (configuration not stated)	none (no result: Lmaj promast, NALP1 yeast inh)
CC(=O)OCC(=O)[C@H]1CC[C@H]2[C@@H]3CCC4=CC(=O)CC[C@]4(C)[C@H]3CC[C@]12C	Lmaj promast 100 (no result: Calb FLC)
O=C(NCc1ccccc1)c1onc(CSc2ccccc2)c1C(=O)NCC1CC1	T cruzi repl 58.3 (no result: Lmaj promast)
CC(C)(C)NC(=S)Nc1ccc(Nc2ccccc2)cc1	Lmaj promast 61.4
COc1ccc(NC(=S)N(CCc2c(C)[nH]c3ccc(C)cc23)Cc2ccco2)cc1	none
COc1ccc(NC(=O)CCC(=O)NCCO)cc1	none
Cn1c(Cc2ccccc2)nnc1SCC(=O)NC1CCCC1	none (no result: Lmaj promast)
CN(C)CCNC(=O)/C(=C/c1ccc(-c2cccc([N+](=O)[O-])c2)o1)NC(=O)c1ccccc1	none
COc1ccc(-c2nc3ccccn3c2/N=C/c2ccc(OC)c(OC)c2)cc1O	Lmaj promast 60
COc1ccc(CCNC(=O)C(C(=O)c2ccccc2)n2cc(Cl)ccc2=O)cc1OC (configuration not stated)	Lmaj promast 54.8
Cc1ccc(-c2nn(-c3ccccc3)cc2C2SCC(=O)N2Cc2ccccc2)o1 (configuration not stated)	none
COCCn1c(CN2CCN(C(c3ccccc3)c3ccccc3)CC2)nc2c1c(=O)n(C)c(=O)n2C	none (no result: Lmaj promast)
